Measured values gathered from unrelated publications.
pIC50, pKd, pKi: −log10 of the molar value.
ABHD6: Monoacylglycerol lipase ABHD6 (ABHD6, Homo sapiens, UniProt Q9BV23)
DRD4: D(4) dopamine receptor (DRD4, Homo sapiens, UniProt P21917)
VASP: Vasodilator-stimulated phosphoprotein (VASP, Homo sapiens, UniProt P50552)

SMILES	target	effect on	action	technique	setting	measurement	result
C[C@@H](NC(=O)C[C@@H](N)Cc1ccc(O)cc1)C(=O)NCC(=O)N[C@@H](Cc1ccccc1)C(=O)NNC(=O)[C@H](Cc1ccccc1)NC(=O)CNC(=O)[C@@H](C)NC(=O)C[C@@H](N)Cc1ccc(O)cc1	Mu-type opioid receptor (Oprm1, Rattus norvegicus, UniProt P33535)	ligand displacement	–	radioligand	–	pIC50	6.87
C[C@H](N)Cn1ncc2ccc3c(c21)CCCO3	D(4) dopamine receptor (DRD4, Homo sapiens, UniProt P21917, del265-296)	ligand displacement	–	radioligand	–	pIC50	< 4.00
CN1CCc2c(c3ccccc3n2Cc2ccccc2)C1	5-hydroxytryptamine receptor 5A (HTR5A, Homo sapiens, UniProt P47898)	ligand displacement	–	radioligand	–	pKi	6.89
C=C1CC1CC(=O)SCCNC(=O)CCNC(=O)[C@H](O)C(C)(C)COP(=O)(O)OP(=O)(O)OC[C@H]1O[C@@H](n2cnc3c(N)ncnc32)[C@H](O)[C@@H]1OP(=O)(O)O (mixture of isomers)	IVD (Homo sapiens, UniProt P26440)	binding	–	absorbance	–	pKd	~4.65
COc1ccc(N(C)C(=O)Oc2nsnc2N2CCCCC2)cc1	ABHD6	enzyme activity	inhibitor	fluorescence	lysate	pIC50	6.58
CCCCOc1ccc(C(=O)CCN2CCCCC2)cc1	DRD4	ligand displacement	–	radioligand	–	pIC50	5.39
CC(=O)N[C@@H](Cc1ccccc1Cl)C(=O)N1CCC[C@H]1C(=O)N1CCC[C@H]1C(=O)N1CCC[C@H]1C(=O)N1CCC[C@H]1C(=O)O	VASP	binding	–	fluorescence	–	pKd	4.89
CN(C(=O)Oc1nsnc1N1CCOCC1)C1CCCCCCC1	ABHD6	enzyme activity	inhibitor	fluorescence	lysate	pIC50	7.36
CNC(=O)c1cccc(-c2ccc(O[C@H]3O[C@H](CO)[C@@H](O)[C@H](O)[C@@H]3O)cc2)c1	Type 1 fimbrin D-mannose specific adhesin, N-terminal domain (fimH, Escherichia coli K-12, UniProt P08191)	binding	–	BLI	–	pKd	11.00
OC(c1ccc(F)cc1)C(F)(F)CCN1CCC(O)(c2ccc(Cl)cc2)CC1 (racemic)	DRD4	cell-free assay	–	radioligand	–	pKi	7.29
O=C(COc1ccc2cc(C(=O)Nc3ccccc3)ccc2c1)NCc1ccc(OP(=O)(O)O)c(OP(=O)(O)O)c1	Signal transducer and activator of transcription 6, SH2 (Homo sapiens, UniProt P42226)	ligand displacement	–	FP	–	pKi	5.46
CN(C(=O)Oc1nsnc1N1CCCCC1)c1cccc([N+](=O)[O-])c1	ABHD6	enzyme activity	inhibitor	fluorescence	lysate	pIC50	5.92
CC(=O)N[C@@H](CO)C(=O)N[C@@H](Cc1ccccc1)C(=O)N[C@@H](CCC(=O)O)C(=O)N[C@@H](Cc1ccccc1)C(=O)N1CCC[C@H]1C(=O)N1CCC[C@H]1C(=O)N1CCC[C@H]1C(=O)N1CCC[C@H]1C(=O)N[C@H](C(=O)N[C@@H](CCC(=O)O)C(=O)N[C@@H](CC(=O)O)C(=O)N[C@@H](CCC(=O)O)C(=O)N[C@@H](CC(C)C)C(N)=O)[C@@H](C)O	VASP	binding	–	fluorescence	–	pKd	4.72
